Calls of active or inactive are those of the source. No cut-off for these calls is given here.
Experiments:
[1] = molecular target: Acetylcholinesterase (Electrophorus electricus, UniProt O42275); assay: Inhibition of Electric eel AChE after 2 mins by colorimetric Ellman assay
[2] = molecular target: Cholinesterase (Equus caballus, UniProt P81908); assay: Inhibition of Equine serum BChE after 2 mins by colorimetric Ellman assay
[3] = Selectivity ratio of IC50 for Electric eel AChE to IC50 for equine serum BChE
[4] = Cytotoxicity against human U87MG cells assessed as cell viability after 24 hrs by MTT assay; type: cell-based, U-87MG ATCC
Method in brief: (§1)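 Photometric MTT cell-viability readout after compound exposure of human neuronal (SH-SY5Y) or glial (MG-U87) cells. CC50 reported as mean ± SD of at least three experiments, each run in triplicate.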

[5] = Cytotoxicity against human SH-SY5Y cells assessed as cell viability after 24 hrs by MTT assay; type: cell-based; method in brief: as §1
[6] = molecular target: Cholinesterase (Equus caballus) (UniProt P81908); assay: Competitive inhibition of Equine serum BChE by Lineweaver-Burke plot
Chain of Cholinesterase (Equus caballus) (P81908 whole entry): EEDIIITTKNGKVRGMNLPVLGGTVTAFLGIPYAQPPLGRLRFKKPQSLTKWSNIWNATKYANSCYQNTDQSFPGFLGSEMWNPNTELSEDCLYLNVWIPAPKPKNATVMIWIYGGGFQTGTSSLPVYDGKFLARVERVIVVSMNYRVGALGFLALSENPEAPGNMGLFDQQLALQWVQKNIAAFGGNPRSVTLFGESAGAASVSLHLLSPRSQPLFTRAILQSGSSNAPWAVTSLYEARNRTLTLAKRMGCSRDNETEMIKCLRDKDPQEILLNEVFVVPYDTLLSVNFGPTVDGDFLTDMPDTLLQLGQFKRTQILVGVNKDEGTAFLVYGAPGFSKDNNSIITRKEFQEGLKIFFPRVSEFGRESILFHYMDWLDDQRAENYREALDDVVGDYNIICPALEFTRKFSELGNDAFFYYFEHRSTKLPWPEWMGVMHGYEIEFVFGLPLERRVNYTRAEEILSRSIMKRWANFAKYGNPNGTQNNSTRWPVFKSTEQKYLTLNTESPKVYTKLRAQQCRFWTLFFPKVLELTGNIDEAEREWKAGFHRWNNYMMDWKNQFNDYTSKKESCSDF
Method in brief: (§2)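 Equine serum BChE. Substrate-velocity curves were recorded at various substrate concentrations, each at several fixed inhibitor concentrations. Data were plotted as reciprocal velocity against reciprocal substrate concentration (Lineweaver-Burk). Km was taken as the negative reciprocal of the x-intercept and Vmax as the reciprocal of the y-intercept, then compared across inhibitor concentrations.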

[7] = molecular target: Cholinesterase (Equus caballus) (UniProt P81908); assay: Reversible inhibition of Equine serum BChE by Lineweaver-Burke plot; method in brief: as §2

Chain of Acetylcholinesterase (O42275 whole entry): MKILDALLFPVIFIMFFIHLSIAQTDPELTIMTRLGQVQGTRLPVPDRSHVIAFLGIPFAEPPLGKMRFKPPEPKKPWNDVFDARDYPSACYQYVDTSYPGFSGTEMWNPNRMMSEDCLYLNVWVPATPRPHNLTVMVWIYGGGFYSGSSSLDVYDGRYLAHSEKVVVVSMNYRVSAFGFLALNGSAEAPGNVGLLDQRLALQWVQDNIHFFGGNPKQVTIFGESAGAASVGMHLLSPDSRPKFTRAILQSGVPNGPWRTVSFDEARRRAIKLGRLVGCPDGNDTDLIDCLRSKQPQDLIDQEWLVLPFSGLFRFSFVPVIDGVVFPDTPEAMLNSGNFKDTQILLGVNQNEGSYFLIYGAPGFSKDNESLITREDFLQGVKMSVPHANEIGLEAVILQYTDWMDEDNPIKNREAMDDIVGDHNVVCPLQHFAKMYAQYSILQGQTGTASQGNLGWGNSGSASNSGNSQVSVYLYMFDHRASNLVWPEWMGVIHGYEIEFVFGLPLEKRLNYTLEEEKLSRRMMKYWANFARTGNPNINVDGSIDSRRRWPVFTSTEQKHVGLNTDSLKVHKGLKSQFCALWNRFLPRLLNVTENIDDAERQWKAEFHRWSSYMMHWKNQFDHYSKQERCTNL
Chain of Cholinesterase (P81908 whole entry): as the sequence (P81908 whole entry) above

Compound	IC50 ([1]; read-out: IC50)	IC50 ([2]; read-out: IC50)	Ratio IC50 [3]	CC50 at 24 h [4]	CC50 at 24 h [5]	IC50 ([2]; read-out: pIC50 (converted))	IC50 ([1]; read-out: pIC50 (converted))	inhibition [6]	inhibition [7]
COc1ccc2c(c1)CCN(C)CCc1ccccc1C2	> 10000 µM	> 10000 µM							
C[N+]12CCc3ccccc3C1c1ccc(OCCCCCCOc3ccc4c(c3)CC[N+]3(C)CCc5ccccc5C43)cc1CC2 (centres undefined)	0.15 µM	0.027 µM	5.6						
c1ccc2c(c1)CCN1CCc3cc(OCCCCOc4ccc5c(c4)CCN4CCc6ccccc6C54)ccc3C21 (centres undefined)	1.1 µM	0.017 µM	76.2	19.5 µM	6.35 µM				
c1ccc2c(c1)CCN1CCc3cc(OCCCOc4ccc5c(c4)CCN4CCc6ccccc6C54)ccc3C21 (centres undefined)	4.5 µM	0.15 µM	30.8	26.9 µM	8.94 µM				
COc1ccc2c(c1)CC[N+]1(C)CCc3ccccc3C21 (centres undefined)	8.8 µM	6.4 µM	1.4						
C[N+]12CCc3ccccc3C1c1ccc(OCCCCCCCCCCCCOc3ccc4c(c3)CC[N+]3(C)CCc5ccccc5C43)cc1CC2 (centres undefined)	0.12 µM	0.036 µM	3.4			0.0353 µM			
COc1ccc2c(c1)CCN1CCc3ccccc3C21 (centres undefined)	> 10000 µM	> 10000 µM		775 µM	171 µM				
C[N+]12CCc3ccccc3C1c1ccc(OCCCCCCCCOc3ccc4c(c3)CC[N+]3(C)CCc5ccccc5C43)cc1CC2 (centres undefined)	0.28 µM	0.11 µM	2.5						
c1ccc2c(c1)CCN1CCc3cc(OCCCCCCCCCCCCOc4ccc5c(c4)CCN4CCc6ccccc6C54)ccc3C21 (centres undefined)	4.1 µM	0.92 µM	4.2	46.6 µM					
C[N+]12CCc3ccccc3C1c1ccc(OCCCOc3ccc4c(c3)CC[N+]3(C)CCc5ccccc5C43)cc1CC2 (centres undefined)	0.45 µM	0.16 µM							
CN1CCc2ccccc2Cc2ccc(OCCCOc3ccc4c(c3)CCN(C)CCc3ccccc3C4)cc2CC1	4.8 µM	0.14 µM	34						
C[N+]12CCc3ccccc3C1c1ccc(OCCCCOc3ccc4c(c3)CC[N+]3(C)CCc5ccccc5C43)cc1CC2 (centres undefined)	0.39 µM	0.051 µM	8.8						
C[N+]12CCc3ccccc3C1c1ccc(OCCCCCOc3ccc4c(c3)CC[N+]3(C)CCc5ccccc5C43)cc1CC2 (centres undefined)	0.28 µM	0.047 µM	5.9						
c1ccc2c(c1)CCN1CCc3cc(OCCCCCOc4ccc5c(c4)CCN4CCc6ccccc6C54)ccc3C21 (centres undefined)	0.65 µM	0.017 µM	38.3	8.7 µM			0.308 µM		
CN1CCc2ccccc2Cc2ccc(OCCCCCCCCOc3ccc4c(c3)CCN(C)CCc3ccccc3C4)cc2CC1	2 µM	0.21 µM	9.9						
c1ccc2c(c1)CCN1CCc3cc(OCCCCCCOc4ccc5c(c4)CCN4CCc6ccccc6C54)ccc3C21 (centres undefined)	0.69 µM	0.014 µM	48.9	20.7 µM	7.4 µM			Active	Active
c1ccc2c(c1)CCN1CCc3cc(OCCCCCCCCOc4ccc5c(c4)CCN4CCc6ccccc6C54)ccc3C21 (centres undefined)	1.2 µM	0.68 µM	3	42 µM	19.2 µM				

Reference: ChEMBL document CHEMBL1157900, “Bivalent 5,8,9,13b-tetrahydro-6H-isoquino[1,2-a]isoquinolines and -isoquinolinium salts: novel heterocyclic templates for butyrylcholinesterase inhibitors” (Bioorg Med Chem Lett, 2010)
